# Laboratory results as given in ChEMBL document CHEMBL4665634, “Inhibiting Aβ toxicity in Alzheimer's disease by a pyridine amine derivative” (Eur J Med Chem, 2019).
# Activity calls are given as the source filed them. No cut-off for these calls is given here.
# Tests used:
# [1] = molecular target: T1, Amyloid-beta precursor protein (Homo sapiens, UniProt P05067); experiment: Inhibition of amyloid beta (1 to 42)-induced paralysis in transgenic Caenorhabditis elegans GMC101 L3 expressing human amyloid beta (1 to 42) assessed as reduction in fluorescence intensity at 100 uM incubated for 2 days by fluorescence based confocal microscopic analysis relative to control; settings: time 2.0 day
# T1 sequence (P05067 whole entry): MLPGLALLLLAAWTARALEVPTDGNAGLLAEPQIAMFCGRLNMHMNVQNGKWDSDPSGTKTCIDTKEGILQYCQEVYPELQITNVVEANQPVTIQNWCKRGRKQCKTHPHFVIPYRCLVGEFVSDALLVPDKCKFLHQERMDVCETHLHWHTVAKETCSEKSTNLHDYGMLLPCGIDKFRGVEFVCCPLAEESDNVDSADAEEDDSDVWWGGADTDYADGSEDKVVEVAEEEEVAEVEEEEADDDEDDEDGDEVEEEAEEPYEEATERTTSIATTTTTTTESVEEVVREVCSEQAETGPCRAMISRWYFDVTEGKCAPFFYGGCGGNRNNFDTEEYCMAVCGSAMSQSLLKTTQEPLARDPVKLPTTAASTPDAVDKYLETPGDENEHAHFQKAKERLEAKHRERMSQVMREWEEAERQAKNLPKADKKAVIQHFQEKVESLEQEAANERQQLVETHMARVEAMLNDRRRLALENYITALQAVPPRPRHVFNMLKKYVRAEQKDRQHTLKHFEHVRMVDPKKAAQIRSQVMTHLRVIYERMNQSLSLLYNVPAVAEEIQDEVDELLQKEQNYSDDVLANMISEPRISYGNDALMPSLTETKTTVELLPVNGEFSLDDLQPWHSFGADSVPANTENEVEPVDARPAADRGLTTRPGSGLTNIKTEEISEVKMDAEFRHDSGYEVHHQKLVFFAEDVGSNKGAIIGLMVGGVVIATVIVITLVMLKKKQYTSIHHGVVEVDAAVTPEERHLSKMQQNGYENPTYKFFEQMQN
# How it was run: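 GMC101 L3 worms kept on compound plates (50, 100 µM) at 25 °C for 2 days, mounted on 2% agarose pads. GFP imaged by confocal microscopy at ex 488/em 500–530 nm and intensity quantified. Two experiments, 15 worms per group.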
# [2] = molecular target: T1, Amyloid-beta precursor protein; experiment: Inhibition of amyloid beta (1 to 42)-induced paralysis in transgenic Caenorhabditis elegans CL4176 L3 expressing human amyloid beta (1 to 42) assessed as reduction in fluorescence intensity at 50 to 200 uM incubated for 2 days by thiofavin-T based fluorescence microscopic analysis; settings: dose microM 50-200, time 2.0 day
# How it was run: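 CL4176 L3 worms kept on compound plates (50, 100, 200 µM) at 25 °C for 2 days. Stained with ThT (10 µM) for 5 min, held 2 h on NGM without OP50, then mounted on 2% agarose pads. Fluorescence imaged at ex 488/em 500–530 nm, in triplicate with 15–20 worms per group.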
# Caenorhabditis elegans [3] = experiment: Reduction in less than 55 kDa amyloid beta species expression in Caenorhabditis elegans CL4176 at 50 uM after 48 hrs by Western blot analysis; format: functional
# How it was run: (§1)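 CL4176 raised on plates with compound (50 µM) at 15 °C to L3, then kept at 25 °C for 2 days. Worms sonicated in 0.1 M phosphate buffer, 16 µg protein run on 12% SDS-PAGE and blotted to PVDF. Probed with 6E10 (1:1000) and HRP anti-mouse secondary, with β-actin as the loading control.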
# Caenorhabditis elegans [4] = experiment: Reduction in 12 kDa amyloid beta species expression in Caenorhabditis elegans CL4176 at 50 uM after 48 hrs by Western blot analysis; format: functional; how it was run: as §1
# Caenorhabditis elegans [5] = experiment: Reduction in 16 kDa amyloid beta species expression in Caenorhabditis elegans CL4176 at 50 uM after 48 hrs by Western blot analysis; format: functional; how it was run: as §1
# Caenorhabditis elegans [6] = experiment: Reduction in amy-1 mRNA expression in Caenorhabditis elegans CL4176 at 50 to 100 uM after 48 hrs by qRT-PCR analysis; format: functional; settings: dose microM 50-100, time 48.0 hrs
# How it was run: (§2)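 CL4176 worms treated with compound at 25 °C for 48 h (50, 100 µM for amy-1). RNA extracted with Trizol, cDNA made, EvaGreen qRT-PCR run for 40 cycles (95 °C 5 s, 60 °C 5 s). Normalized to ama-1 by the 2^−ΔΔCt method. Three independent preparations, samples in triplicate.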
# Caenorhabditis elegans [7] = experiment: Antioxidant activity in Caenorhabditis elegans CL4176 assessed as effect on ROS production at 100 uM and 15 to 25 degreeC after 48 hrs by H2DCF-DA probe based fluorescence assay ( Rvb = 33.68 %); format: functional
# Caenorhabditis elegans [8] = experiment: Antioxidant activity in Caenorhabditis elegans CL4176 assessed as effect on juglone-induced ROS level by measuring relative fluorescence intensity at 50 uM and 15 to 25 degreeC after 48 hrs by H2DCF-DA probe based fluorescence assay ( Rvb = 74.23 %); format: functional
# Caenorhabditis elegans [9] = experiment: Antioxidant activity in Caenorhabditis elegans CL4176 assessed as effect on juglone-induced ROS level by measuring relative fluorescence intensity at 100 uM and 15 to 25 degreeC after 48 hrs by H2DCF-DA probe based fluorescence assay ( Rvb = 74.23 %); format: functional
# Caenorhabditis elegans [10] = experiment: Effect on sod-3 mRNA expression in Caenorhabditis elegans CL4176 at 50 uM by qRT-PCR analysis; format: functional
# How it was run: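 CL4176 qRT-PCR of skn-1 or sod-3. RNA extracted with Trizol, EvaGreen qRT-PCR run for 40 cycles (95 °C 5 s, 60 °C 5 s). Normalized to ama-1 by the 2^−ΔΔCt method. Three independent RNA/cDNA preparations, run in triplicate.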
# Caenorhabditis elegans [11] = experiment: Upregulation of hsf-1 mRNA expression in Caenorhabditis elegans CL4176 at 50 uM by qRT-PCR analysis relative to control; format: functional; how it was run: as §2
# Caenorhabditis elegans [12] = experiment: Upregulation of hsp-16.2 mRNA expression in Caenorhabditis elegans CL4176 at 50 uM by qRT-PCR analysis relative to control; format: functional; how it was run: as §2
# Caenorhabditis elegans [13] = experiment: Upregulation of hsp-60 mRNA expression in Caenorhabditis elegans CL4176 at 50 uM by qRT-PCR analysis relative to control; format: functional; how it was run: as §2
# Caenorhabditis elegans [14] = experiment: Induction of HSP expression in Caenorhabditis elegans; format: functional
# Caenorhabditis elegans [15] = experiment: Inhibition of AChE in Caenorhabditis elegans CL4176 assessed as enzyme activity at 25 uM after 48 hrs by DTNB reagent based colorimetric analysis (reference value: 272.49 +/- 14.6 units/L)
# How it was run: (§3)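 Transgenic CL4176 worms kept on NGM plates with compound (0, 25, 50, 100 µM) at 25 °C for 48 h. Lysates made by sonication in 0.1 M phosphate buffer pH 7.4 and centrifuged at 13000 rpm for 5 min. AChE activity in the supernatant was measured with a kit, read as absorbance at 412 nm, given in Units/L normalized to protein concentration, mean ± S.D.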
# Caenorhabditis elegans [16] = experiment: Inhibition of AChE in Caenorhabditis elegans CL4176 assessed as enzyme activity at 50 uM after 48 hrs by DTNB reagent based colorimetric analysis (reference value: 272.49 +/- 14.6 units/L); how it was run: as §3
# Caenorhabditis elegans [17] = experiment: Inhibition of AChE in Caenorhabditis elegans CL4176 assessed as enzyme activity at 100 uM after 48 hrs by DTNB reagent based colorimetric analysis (reference value: 272.49 +/- 14.6 units/L); how it was run: as §3
# Caenorhabditis elegans [18] = experiment: Effect on ace-1 mRNA expression in Caenorhabditis elegans CL4176; format: functional
# Mus musculus [19] = experiment: Cognitive enhancing effect in APP/PS1 double mutant-transgenic C57BL/6 mouse model assessed as effect on escape latency time at 1 mg/kg, iv measured on day 5 by Morris water maze test (reference value: 50.08 +/- 17.95 sec); format: functional; settings: time 5 day
# Mus musculus [20] = experiment: Cognitive enhancing effect in APP/PS1 double mutant-transgenic C57BL/6 mouse model assessed as time spent on target quadrant at 1 mg/kg, iv measured on day 6 by Morris water maze test (reference value: 11.77 +/- 5.28 sec); format: functional; settings: time 6 day
# Mus musculus [21] = experiment: Cognitive enhancing effect in APP/PS1 double mutant-transgenic C57BL/6 mouse model assessed as increase in number of hidden escape platform crossings at 1 mg/kg, iv; format: functional, organism-based
# Caenorhabditis elegans [22] = experiment: Reduction in Amyloid-beta deposits in transgenic Caenorhabditis elegans CL4176 using anti-Abeta 6E10/rhodamine-phalloidin at 50 to 100 uM after 48 hrs by immunostaining; format: functional; settings: dose microM 50-100, time 48.0 hrs
# How it was run: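 CL4176 L3 worms kept on compound plates (50, 100 µM) at 25 °C for 2 days. Fixed in 4% paraformaldehyde and permeabilized with 1% Triton X-100. Stained with 6E10 plus Alexa Fluor 488 secondary and rhodamine-phalloidin (1:4000). Confocal imaging at ex 488/em 500–530 nm and ex 543/em 565–605 nm.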
# Caenorhabditis elegans [23] = experiment: Protection against oligomycin-induced mitochondrial stress in Caenorhabditis elegans CL4176 assessed as effect oxygen consumption rate at 100 uM after 48 hrs by seahorse XFe24 analyser based assay
compound,measurement,setting,value
Oc1cc(CN(Cc2ccccn2)Cc2ccccn2)cc(C[P+](c2ccccc2)(c2ccccc2)c2ccccc2)c1.[Br-],inhibition,[1],20%
same,inhibition,[2],Active
same,Activity,Caenorhabditis elegans [3],Active
same,Activity,Caenorhabditis elegans [4],Active
same,Activity,Caenorhabditis elegans [5],Active
same,Activity,Caenorhabditis elegans [6],Active
same,Activity,Caenorhabditis elegans [7],21.72%
same,Activity,Caenorhabditis elegans [8],48.97%
same,Activity,Caenorhabditis elegans [9],28.14%
same,Activity,Caenorhabditis elegans [10],inactive
same,fold change (FC),Caenorhabditis elegans [11],1.55
same,fold change (FC),Caenorhabditis elegans [12],2.15
same,fold change (FC),Caenorhabditis elegans [13],1.59
same,Activity,Caenorhabditis elegans [14],Active
same,Activity,Caenorhabditis elegans [15],248 U/L
same,Activity,Caenorhabditis elegans [16],166 U/L
same,Activity,Caenorhabditis elegans [17],135 U/L
same,Activity,Caenorhabditis elegans [18],inactive
same,Time,Mus musculus [19],34.25 s
same,Time,Mus musculus [20],17.2 s
same,Activity,Mus musculus [21],Active
same,Activity,Caenorhabditis elegans [22],Active
same,Activity,Caenorhabditis elegans [23],Active
